The values below come from ChEMBL document CHEMBL4184233, “Design and synthesis of novel dasatinib derivatives as inhibitors of leukemia stem cells” (Bioorg Med Chem Lett, 2018).

For orientation: IC50 means the midpoint of a concentration-inhibition curve. Low values mean higher potency, high ones lower potency.

Calls of active or inactive are those of the source. The calls are words filed in the database; no cut-off is given here.

For series [1], the system named is KG-1a. Briefly: Growth inhibition of human KG1a cells. The series is classed as functional, cell-based.
For series [2], the system named is K562. Briefly: Growth inhibition of human K562 cells. In kind it is functional, cell-based.
In series [3] the test system is HL-60. Briefly: Growth inhibition of human HL60 cells. The series is classed as functional, cell-based.
In series [4] the test system is Mus musculus. Put plainly: Toxicity in Kunming mouse assessed as survival rat at 500 mg/kg, po dosed once for 2 weeks. The series is classed as organism-based. Conditions: in vivo, 336 h. Put shortly:
(§1)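 Single oral dose to mice, then observed for 14 days with survival rate recorded. Doses tested were 200, 500 and 1000 mg/kg. The dasatinib comparator was given at 200 mg/kg only.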

Series [5] is described as follows: Toxicity in Kunming mouse assessed as survival rat at 200 mg/kg, po dosed once for 2 weeks. The series is classed as organism-based. Conditions: in vivo. The procedure, abridged: as §1
For series [6], the system named is Mus musculus. Put plainly: Toxicity in Kunming mouse assessed as survival rat at 1000 mg/kg, po dosed once for 2 weeks. In kind it is organism-based. The following applies: in vivo, 336 h. The procedure, abridged: as §1
For series [7], the system named is MCF7. Put plainly: Inhibition of colony formation in human MCF7 cells incubated for 10 days by crystal violet staining based plate cloning test. The series is classed as functional, cell-based. The procedure, abridged:
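MCF-7 colony formation assay. Cells received low, middle and high concentrations (0.96/1.90/3.80 μM or 0.68/1.35/2.70 μM, depending on compound) for 10 days. Colony counts were compared with an untreated control group, with significance at P < 0.05 and P < 0.01.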

The subject of series [8] is B16-BL6. Put plainly: Inhibition of cell migration of mouse B16-BL6 cells at 0.82 uM incubated for 24 to 48 hrs by cell wound scratch assay. The series is classed as functional, cell-based. The procedure, abridged:
(§2)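 Wound-scratch migration assay in mouse B16BL6 monolayers. Each compound was given at a single concentration for 2 days, and migration was compared with an untreated control group.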

In series [9] the test system is KG-1a. Briefly: Potency index, ratio of IC50 for dasatinib to IC50 for test compound for growth inhibition of human KG1a cells. In kind it is functional.
Series [10] has as its system B16-BL6. Put plainly: Inhibition of cell migration of mouse B16-BL6 cells at 1.43 uM incubated for 24 to 48 hrs by cell wound scratch assay. In kind it is functional, cell-based. Put shortly:
as §2

The subject of series [11] is MCF7. The following applies: Homo sapiens, 7.5 uM.
Series [12] deals with B16-BL6. The following applies: Mus musculus, 8.13 uM.

Turning to `Cc1nc(Nc2ncc(C(=O)Nc3c(C)cccc3Cl)s2)cc(N2CCN(CCNC(=O)CCl)CC2)n1`, the values for the IC50 in series [1], in series [2] and in series [3] were 13600 nM, 1.67 nM and 0.86 nM, respectively.

Take `Cc1nc(Nc2ncc(-c3nnc(-c4c(C)cccc4Cl)o3)s2)cc(N2CCN(CCNC(=O)CCl)CC2)n1`: the 50% inhibitory concentration (IC50) in [1] is 9750 nM; in [2] it was 3060 nM; in series [3], 2120 nM.

Turning to `C=CC(=O)NCCN1CCN(c2cc(Nc3ncc(C(=O)Nc4c(C)cccc4Cl)s3)nc(C)n2)CC1`, the 50% inhibitory concentration (IC50) in series [1] was found to be 12900 nM; in [2], 0.039 nM; in series [3], 0.26 nM.

For `Cc1nc(Nc2ncc(-c3cn(-c4c(C)cccc4Cl)nn3)s2)cc(N2CCN(CCO)CC2)n1`, the Activity entry in series [4] and in [6] was “Non-Toxic” in each case. For the same molecule, the survival at 336 h in series [5] amounted to 100%. Moreover, the IC50 in [1] was found to be 140 nM; in [2] it was 14.1 nM; in series [3], 4.19 nM. The inhibition result in series [7] was “Dose-dependent effect”. In series [8], the inhibition result is “Active”.

For the molecule `Cc1nc(Nc2ncc(-c3nnc(-c4c(C)cccc4Cl)o3)s2)cc(N2CCN(CCO)CC2)n1`, the Activity result in series [4] and in series [6] was “Non-Toxic” throughout. In addition, the survival at 336 h in [5] came to 100%. Moreover, in series [9], the “Ratio IC50” value amounted to 180. In addition, the IC50 in [1] turned out to be 50 nM; in series [2], 230 nM; in series [3], 150 nM. In addition, the inhibition entry in [10] was “Active”. Further, in [7], the inhibition entry was “Dose-dependent effect”.

Regarding `Cc1nc(Nc2ncc(C(=O)Nc3c(C)cccc3Cl)s2)cc(N2CCN(CCO)CC2)n1` [DASATINIB], the inhibition entry in series [11] and in [12] was “Active” in each case. In addition, the survival at 336 h in series [5] came out at 100%. For the same molecule, the figures for the IC50 in series [1], in series [2] and in [3] were 8980 nM, 0.069 nM and 0.11 nM, respectively.

For `Cc1nc(Nc2ncc(-c3nnc(-c4c(C)cccc4Cl)o3)s2)cc(N2CCN(CCN)CC2)n1`, the IC50 in series [1] stood at 680 nM; in [2], 260 nM; in [3], 110 nM.

For `Cc1nc(Nc2ncc(C(=O)Nc3c(C)cccc3Cl)s2)cc(N2CCN(CCN)CC2)n1`, the 50% inhibitory concentration (IC50) was 25400 nM in series [1], 0.72 nM in series [2] and 0.25 nM in series [3].

For the molecule `Cc1nc(Nc2ncc(C(=O)Nc3c(C)cccc3Cl)s2)cc(N2CCN(CCN=C=S)CC2)n1`, the half-maximal inhibitory concentration (IC50) in [1] came out at 1960 nM; in [2], 3.77 nM; in series [3] it was 1.07 nM.

For `Cc1nc(Nc2ncc(-c3cn(-c4c(C)cccc4Cl)nn3)s2)cc(N2CCN(CCNC(=O)CCl)CC2)n1`, the IC50 in series [1] amounted to 450 nM; in [2], 17.6 nM; in [3] it was 9.82 nM.

With `Cc1nc(Nc2ncc(-c3cn(-c4c(C)cccc4Cl)nn3)s2)cc(N2CCN(CCN=C=S)CC2)n1`, the half-maximal inhibitory concentration (IC50) in [1] was found to be 320 nM; in [2] it was 36.5 nM; in [3], 16.6 nM.

Consider `Cc1nc(Nc2ncc(-c3cn(-c4c(C)cccc4Cl)nn3)s2)cc(N2CCN(CCN)CC2)n1`, for which the half-inhibitory concentration (IC50) in series [1] is 2060 nM; in series [2], 11.7 nM; in [3], 4.08 nM.

With `C=CC(=O)NCCN1CCN(c2cc(Nc3ncc(-c4cn(-c5c(C)cccc5Cl)nn4)s3)nc(C)n2)CC1`, the half-maximal inhibitory concentration (IC50) was 250 nM in series [1], 15.1 nM in series [2] and 5.46 nM in series [3].

Take `Cc1nc(Nc2ncc(-c3nnc(-c4c(C)cccc4Cl)o3)s2)cc(N2CCN(CCN=C=S)CC2)n1`: the half-inhibitory concentration (IC50) in series [1] is 150 nM; in series [2], 1810 nM; in series [3] it was 1420 nM.

For `C=CC(=O)NCCN1CCN(c2cc(Nc3ncc(-c4nnc(-c5c(C)cccc5Cl)o4)s3)nc(C)n2)CC1`, the half-inhibitory concentration (IC50) in [1] stood at 110 nM; in series [2], 150 nM; in series [3], 160 nM.
